Experimental data reported in ChEMBL document CHEMBL4017491, “Phthalazino[1,2-b]quinazolinones as p53 Activators: Cell Cycle Arrest, Apoptotic Response and Bak-Bcl-xl Complex Reorganization in Bladder Cancer Cells” (J Med Chem, 2017).
Active and inactive are the calls of the source. No cut-off for these calls is given here.

Legend:
[1] = test system: T-24; experiment: Effect on Bcl-2 expression in human T24 cells up to 10 uM after 24 hrs by Western blot analysis; assay type: functional, cell-based
Outline: (§1)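 T24 cells, 3 × 10^5 per well, grown to 85−95% confluence, then exposed to 0−10 μM for 24 h. Whole-cell extracts in sample buffer run on SDS-polyacrylamide gels and transferred to nitrocellulose. Blots probed with primary antibodies and AP-linked anti-rabbit IgG, detected by ECL. Blots stripped and reprobed for β-actin as loading control.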

[2] = test system: T-24; experiment: Antiproliferative activity against human T24 cells by MTT assay; assay type: functional, cell-based
Outline: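 Cell lines cultured in RPMI 1640 with 10% FBS. Viability read by MTT (5 mg/mL, 4 h at 37 °C), with formazan dissolved in DMSO and absorbance taken at 490 nm. Viability (%) = A490 treated / A490 control × 100. IC50 taken from dose-response curves, from three independent experiments each run in triplicate.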

[3] = test system: J82; experiment: Cell cycle arrest in human J82 cells assessed as accumulation at S phase at 10 uM after 48 hrs by propidium iodide staining based FACS analysis (reference value: 46.79 %); assay type: functional
Outline: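 Cells treated with 1−10 μM for 48 h, trypsinized, and fixed in 70% ethanol. Stained with 50 μg/mL propidium iodide and phase distribution analyzed by flow cytometry. Mean ± SD from three independent measurements.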

[4] = test system: T-24; experiment: Effect on Bcl-Xl expression in human T24 cells up to 10 uM after 24 hrs by Western blot analysis; assay type: functional, cell-based; outline: as §1

Q: Which Activity [1] does the source give for `CN(C)CCNc1nn2c(=O)c3cc(Br)ccc3nc2c2ccccc12` here?
A: inactive

Q: And the IC50 [2]?
A: 3.09 µM

Q: What about the Activity [3] of the same compound?
A: 64.2%

Q: What about the Activity [4] of the same compound?
A: inactive
